Results reported in ChEMBL document CHEMBL3352606, “Oligo-β-(1 → 3)-glucans: impact of thio-bridges on immunostimulating activities and the development of cancer stem cells” (J Med Chem, 2014).
The source made the active and inactive calls. The calls are words filed in the database; no cut-off is given here.

Tests used:
Mus musculus [1] = test: Immunostimulation activity in BALB/c mouse assessed as production of TNF-alpha in peripheral blood at 100 ug, ip by EIA; assay type: functional, organism-based
In short: (§1)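 BALB/c mice received 100 μg oligosaccharide i.p., or PBS. Mice were sacrificed at intervals and serum was stored at −80 °C for ≤1 week. IL-1β and TNF-α were measured by ELISA at 450 nm with 570 nm correction, against a standard curve run with each assay (linear regression). Mean of three experiments ± SD.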

Mus musculus [2] = species: Mus musculus; test: Immunostimulation activity in BALB/c mouse assessed as stimulation of […] neutrophils measured […] post compound injection; assay type: functional, organism-based
In short: (§2)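 Mice were injected with oligosaccharides 1 or 4 days before. Peritoneal macrophages (1 × 10^7, in RPMI-1640 with 5% FCS) were incubated with HEMA particles, Giemsa-stained and differentially counted; cells with ≥3 particles were scored positive. Peripheral blood was scored the same way, using one heparinised drop from the orbital plexus. Mean of three experiments ± SD.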

Mus musculus [3] = species: Mus musculus; test: Immunostimulation activity in BALB/c mouse assessed as stimulation of […] neutrophils measured […] in presence of polymyxin B; assay type: functional, organism-based
In short: (§3)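 This is the HEMA-particle phagocytosis assay repeated with 10 μg/mL polymyxin B added to the samples. Peritoneal cells (1 × 10^7, RPMI-1640 with 5% FCS) and heparinised orbital-plexus blood were taken from mice injected with oligosaccharides 1 or 4 days before. Cells were Giemsa-stained, and those carrying ≥3 particles were scored positive.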

[4] = Upregulation of PKC expression in human Detroit 573 cells at by RT-PCR analysis; assay type: ADME, cell-based
In short: (§4)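 Total RNA was Trizol-extracted from control and treated cells (ZR-75-1 or Detroit 573; 10% heat-inactivated FCS, 37 °C, 5% CO2). 200 ng was taken through one-step RT-PCR: 30 min at 50 °C, 2 min at 95 °C, then 25 cycles with gene-specific annealing and extension. Products were run on 1.0% agarose, normalised to β-actin and quantified by densitometry. Three independent experiments, Student's t test.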

[5] = Downregulation of CDC25 expression in human Detroit 573 cells at by RT-PCR analysis; assay type: ADME, cell-based; in short: as §4
Mus musculus [6] = species: Mus musculus; test: Immunostimulation activity in BALB/c mouse assessed as stimulation of monocytes measured […] post compound injection; assay type: functional, organism-based; in short: as §2
Mus musculus [7] = test: Immunostimulation activity in BALB/c mouse assessed as production of IL-2 in conA-stimulated splenocytes at 100 ug, ip by EIA; assay type: functional, organism-based
In short: (§5)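 Purified spleen cells (2 × 10^6/mL in RPMI 1640 with 5% FCS) were cultured for 72 h at 37 °C, 5% CO2; 1 μg Concanavalin A was added to positive-control wells. Supernatants were filtered at 0.45 μm and IL-2 was measured by mouse IL-2 ELISA kit. Mean of three experiments ± SD; PBS-injected mice served as controls.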

ZR-75-1 [8] = test: Effect on CDC25 expression in human ZR-75-1 cells at by RT-PCR analysis; assay type: functional, cell-based; in short: as §4
Mus musculus [9] = species: Mus musculus; test: Immunostimulation activity in BALB/c mouse assessed as production of IL-2 in splenocytes measured 1 to 3 days post compound injection; assay type: functional, organism-based; in short: as §5
Mus musculus [10] = species: Mus musculus; test: Immunostimulation activity in BALB/c mouse assessed as stimulation of peritoneal macrophages measured […] in presence of polymyxin B; assay type: functional, organism-based; in short: as §3
ZR-75-1 [11] = test: Upregulation of PKC expression in human ZR-75-1 cells at by RT-PCR analysis; assay type: functional, cell-based; in short: as §4
ZR-75-1 [12] = test: Upregulation of NF-kappaB expression in human ZR-75-1 cells at by RT-PCR analysis; assay type: functional, cell-based; in short: as §4
Mus musculus [13] = species: Mus musculus; test: Immunostimulation activity in BALB/c mouse assessed as stimulation of monocytes measured […] post compound injection in presence of polymyxin B; assay type: functional, organism-based; in short: as §3
Mus musculus [14] = species: Mus musculus; test: Immunostimulation activity in BALB/c mouse assessed as stimulation of peritoneal macrophages measured […] post compound injection; assay type: functional, organism-based; in short: as §2
Mus musculus [15] = test: Immunostimulation activity in BALB/c mouse assessed as production of […] in peripheral blood at 100 ug, ip by EIA; assay type: functional, organism-based; in short: as §1
Mus musculus [16] = species: Mus musculus; test: Immunostimulation activity in BALB/c mouse assessed as influx of peritoneal macrophages measured 1 to 3 days post compound injection; assay type: functional, organism-based
[17] = Downregulation of NF-kappaB expression in human Detroit 573 cells at by RT-PCR analysis; assay type: ADME, cell-based; in short: as §4
[18] = Upregulation of CDC42 expression in human Detroit 573 cells at by RT-PCR analysis; assay type: ADME, cell-based; in short: as §4
ZR-75-1 [19] = test: Downregulation of CDC42 expression in human ZR-75-1 cells at by RT-PCR analysis; assay type: functional, cell-based; in short: as §4

OC[C@H]1O[C@@H](O[C@@H]2[C@@H](O)[C@H](S[C@@H]3[C@@H](O)[C@H](O)O[C@H](CO)[C@H]3O)O[C@H](CO)[C@H]2O)[C@H](O)[C@@H](O)[C@@H]1O
Activity (Mus musculus [1]): Active
Activity (Mus musculus [2]): Active
Activity (Mus musculus [3]): Active
Activity [4]: Toxic
Activity [5]: Non-toxic
Activity (Mus musculus [6]): Active
Activity (Mus musculus [7]): Active
Activity (ZR-75-1 [8]): inactive
Activity (Mus musculus [9]): Active
Activity (Mus musculus [10]): Active
Activity (ZR-75-1 [11]): Active
Activity (ZR-75-1 [12]): Active
Activity (Mus musculus [13]): Active
Activity (Mus musculus [14]): Active
Activity (Mus musculus [15]): Active
Activity (Mus musculus [16]): Active
Activity [17]: Non-toxic

OC[C@H]1O[C@@H](O[C@@H]2[C@@H](O)[C@H](S[C@@H]3[C@@H](O)[C@H](S[C@H]4[C@H](O)[C@@H](CO)OC(O)[C@@H]4O)O[C@H](CO)[C@H]3O)O[C@H](CO)[C@H]2O)[C@H](O)[C@@H](O)[C@@H]1O (stereo partly specified)
Activity (Mus musculus [1]): Active
Activity (Mus musculus [2]): Active
Activity (Mus musculus [3]): Active
Activity [4]: Toxic
Activity (Mus musculus [6]): Active
Activity (Mus musculus [7]): Active
Activity (Mus musculus [9]): Active
Activity (Mus musculus [10]): Active
Activity (ZR-75-1 [11]): Active
Activity (Mus musculus [13]): Active
Activity (Mus musculus [14]): Active
Activity (Mus musculus [15]): Active
Activity [18]: Non-toxic
Activity (Mus musculus [16]): Active
Activity [17]: Toxic

OC[C@H]1O[C@@H](O[C@@H]2[C@@H](O)[C@H](O[C@@H]3[C@@H](O)[C@H](S[C@H]4[C@H](O)[C@@H](CO)OC(O)[C@@H]4O)O[C@H](CO)[C@H]3O)O[C@H](CO)[C@H]2O)[C@H](O)[C@@H](O)[C@@H]1O (stereo partly specified)
Activity (Mus musculus [1]): Active
Activity (Mus musculus [2]): Active
Activity (Mus musculus [3]): Active
Activity (ZR-75-1 [19]): Active
Activity [4]: Toxic
Activity [5]: Non-toxic
Activity (Mus musculus [6]): Active
Activity (Mus musculus [7]): Active
Activity (ZR-75-1 [8]): inactive
Activity (Mus musculus [9]): Active
Activity (Mus musculus [10]): Active
Activity (ZR-75-1 [11]): Active
Activity (Mus musculus [13]): Active
Activity (Mus musculus [14]): Active
Activity (Mus musculus [15]): Active
Activity (Mus musculus [16]): Active
Activity [17]: Non-toxic

OC[C@H]1O[C@@H](S[C@@H]2[C@@H](O)[C@H](S[C@H]3[C@H](O)[C@@H](CO)OC(O)[C@@H]3O)O[C@H](CO)[C@H]2O)[C@H](O)[C@@H](O)[C@@H]1O (stereo partly specified)
Activity (Mus musculus [2]): Active
Activity (Mus musculus [3]): Active
Activity [4]: Toxic
Activity [5]: Non-toxic
Activity (Mus musculus [6]): Active
Activity (ZR-75-1 [8]): inactive
Activity (Mus musculus [10]): Active
Activity (ZR-75-1 [11]): Active
Activity (Mus musculus [13]): Active
Activity (Mus musculus [14]): Active
Activity [18]: Non-toxic
Activity (Mus musculus [16]): Active
